RORa activator: activators of orphan receptor RORA, primary screen, cell-based, luminescence. CHO-K1 Gal4-RORA LBD luciferase reporter; percent increase over mock-subtracted basal signal. actives 1.5% (n = 65,000). activation, % at 10 µM. Nuclear receptor ROR-alpha (Homo sapiens), P35398;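 active means activation above the mean of all tested compounds plus 3 SD, cut at about 49% in these data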;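 further: 0% = DMSO-treated RORA cells and 100% = added signal equal to DMSO minus mock-transfected cells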
Htt clearance: clearance of mutant huntingtin inclusions, primary screen, imaging, HeLa Exon1htt(103Q)mCFP, confocal imaging | aggregate imaging; zero = plate's median compound well | inhibition, % at 1.5 µM | actives 0.42% (n = 47,000);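 active means inhibition of aggregate fluorescence above about 70%, also judged a hit by eye on the cell image, limit read from the data, passing the limit was not always enough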;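 further: cells exposed to compound for three days before fixation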
SF1 activator: activators of human SF-1, primary screen, cell-based, CHO-K1, Gal4-SF-1 LBD, luciferase luminescence; Steroidogenic factor 1 (Homo sapiens), Q13285; actives 1.9% (n = 65,000); activation, % at 10 µM; CHO-K1 Gal4-SF-1 LBD luciferase reporter; % increase over DMSO SF-1-specific signal;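 active means activation above the mean activation of all tested compounds plus 3 SD, cut at about 50% in these data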
Target sequence (Q13285 whole entry, looked up, the tested form may be a part): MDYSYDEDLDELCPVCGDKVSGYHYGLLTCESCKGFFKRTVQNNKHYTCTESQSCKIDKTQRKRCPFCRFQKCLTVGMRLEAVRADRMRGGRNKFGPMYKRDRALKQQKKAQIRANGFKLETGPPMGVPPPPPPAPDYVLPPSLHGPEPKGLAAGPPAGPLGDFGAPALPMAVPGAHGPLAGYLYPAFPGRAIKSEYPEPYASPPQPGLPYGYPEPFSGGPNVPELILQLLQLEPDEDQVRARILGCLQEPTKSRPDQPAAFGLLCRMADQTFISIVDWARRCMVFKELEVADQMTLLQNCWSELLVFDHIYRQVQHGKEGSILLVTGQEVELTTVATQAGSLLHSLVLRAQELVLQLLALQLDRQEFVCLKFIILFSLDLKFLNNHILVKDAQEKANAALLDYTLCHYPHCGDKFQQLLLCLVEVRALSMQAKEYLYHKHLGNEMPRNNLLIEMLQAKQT
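material = CHO-K1 cells with Gal4–hSF-1 LBD chimera plus Gal4-driven luciferase | compound = 10 µM single point, 1% DMSO | incubation = 20 h compound exposure at 37 °C after 1 h cell settling | measured by = SteadyLite luciferase luminescence | evaluation = percent activation relative to DMSO median and mock-transfected background | control set = DMSO negative control and −SF1 background wells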
M1 antagonist: antagonists of rat M1 muscarinic receptor; Muscarinic acetylcholine receptor M1 (Rattus norvegicus), P08482; actives 3.4% (n = 64,000); CHO-M1 cells, Fluo-4 calcium, ACh EC80 antagonist mode; hits give low values; B-score at 10 µM; AID 628, 2007;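 active means calcium fluorescence response, raw or row-and-column corrected B-score, differing from the plate sample mean either way at a set confidence level, mostly lower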
D1 mod: D1 CRE-luciferase signal change, two-sided – cell-based, HEK293 D1, dopamine EC30, D1 allosteric modulator project, primary screen; dopamine EC30 potentiation; actives deviate in either direction; B-score at 10 µM; D(1A) dopamine receptor (Homo sapiens), P21728; actives 5.9% (n = 58,000);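 active means luminescence count or its row- and column-corrected plate score outside the 99.7% band of the plate's sample wells, on either side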
M1 agonist: M1 muscarinic receptor agonists, primary screen, CHO-M1 cells, Fluo-4 calcium, agonist mode; Muscarinic acetylcholine receptor M1; Fluo-4 calcium fluorescence; hits give high values; B-score at 10 µM; actives 3% (n = 64,000); AID 626, 2007;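 active means fluorescence rise, raw or as B-score row- and column-corrected plate score, outside the 99.7% band of its plate's samples, either direction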
* hit, by the source's call; x = no result given. Most compounds without a hit are left out; they make up all but 11% or so of the library.

SMILES	RORa activator	Htt clearance	SF1 activator	M1 antagonist	D1 mod	M1 agonist
O=C(Nc1ccc(F)c(F)c1)c1ccc(F)c(S(=O)(=O)N2CCOCC2)c1	-12.9	-21.4	-7.2	-0.597	-0.5	2.2
CCOC(=O)c1[nH]c(C)c(C(=O)Nc2cccc(Cl)c2C)c1C	64.2*	-4.1	30.1	-1.52	-0.0792	-1.19
CCCCCOc1ccc(NS(C)(=O)=O)cc1	63.7*	-3.1	31.9	-0.27	-0.543	0.356
CCC(=O)Nc1cccc(-c2nnc(SCC(=O)c3ccccc3)n2C)c1	61.0*	9.2	43.5	-0.195	-1.62	-0.407
COc1ccc(OC)c(C2=Nn3c(nnc3-c3cc(OC)c(OC)c(OC)c3)SC2)c1	-2.2	x	23.8	-0.000116	0.979	3.31*
O=C1OCCC1N1C(=O)c2ccccc2S1(=O)=O (centres undefined)	-21.0	-105.4	-17.1	-0.705	-4.3*	-0.476
COc1ccc(-n2ncc3c(NCc4cccs4)ncnc32)cc1	36.3	-31.2	81.6*	0.0181	x	-0.463
COC(=O)c1cc(NC(=O)CC2NC3CCCCC3NC2=O)cc(C(=O)OC)c1 (centres undefined)	x	29.7	x	x	x	x
O=C(CSCC(=O)N1CCN(c2ccccc2)CC1)Nc1nc(-c2ccc(Cl)s2)cs1	x	-8.7	x	x	x	x
CCOC(=O)c1c(NC(=O)CSc2nnc(CNc3ccc(F)cc3)o2)sc(C)c1C	16.2	38.6	25.9	0.28	-4.53*	-0.352
FC(F)(F)C1=CC(c2ccc(Br)cc2)=NCCN1	x	-24.5	x	x	x	x
CCn1cnc2cc(NS(=O)(=O)c3ccc(C)cc3)ccc21	x	10.7	x	x	x	x
O=C(Cn1cnc2c(oc3ccccc32)c1=O)c1ccccc1	93.4*	10.5	61.3*	0.0756	-0.212	0.92
Clc1ccc(Cl)c(OCc2cc(-c3ccccc3Cl)on2)c1	x	2.3	x	x	x	x
CC1(C)CC2(CCO1)CNC(=O)O2 (centres undefined)	-14.0	2.8	10.0	-0.0836	0.294	0.198
COC(=O)[C@H](C)NC(=O)Nc1ccc(S(N)(=O)=O)cc1	12.0	-26.5	-11.4	1.59*	0.295	0.411
CCOC(=O)CSc1nc(-c2ccc3c(c2)OCO3)ccc1C#N	6.8	32.1	63.6*	0.428	0.629	-0.0378
CCOC(=O)c1sc(-c2ccc(OC)cc2)cc1N	44.0	-98.2	62.5*	-0.0662	0.441	-0.274
Cc1ccccc1NC(=O)NCCCN1CCN(C2CCCCC2)CC1	-27.4	50.7	-4.4	0.0222	0.375	-0.268
Cc1nc(NC(=O)c2ccccc2)sc1-c1csc(N)n1	80.6*	x	32.3	-0.00561	-0.529	0.499
C=CCn1c(C)cc(C(=O)CSc2nc3ccccc3c(=O)[nH]2)c1C	-36.8	0.5	111.9*	0.0223	-0.0201	-0.342
O=C(Nc1c(C(=O)O)oc2ccc(Br)cc12)c1ccccc1	-6.8	x	6.8	0.798	0.017	0.099
CCOC(=O)C1CCCCN1Cc1ccccc1C(F)(F)F (centres undefined)	-13.4	x	-17.6	0.174	-0.329	-0.0485
COc1ccc(S(=O)(=O)N2CCOCC2)cc1C(=O)Nc1cc(C)on1	-3.6	-27.7	1.1	-0.333	0.161	2.28
COCCCNC(=O)CCN1C(=O)COc2ccccc21	-33.0	x	-8.8	0.638	0.607	-0.0178
SMILES	RORa activator	Htt clearance	SF1 activator	M1 antagonist	D1 mod	M1 agonist
Cn1cc(NC(=O)c2cc(NC(=O)c3cc(NC=O)cn3C)cn2C)cc1C(=O)NCCC(=N)N	-11.1	x	2.0	-6.11	-0.656	-0.145
COc1ccc(-n2c(SCC(=O)Nc3nccs3)nc3c(c2=O)SC(C)C3)cc1 (centres undefined)	0.6	x	-15.8	0.818*	x	0.0173
COC(=O)c1ccsc1NC(=O)c1ccc(Cl)s1	-6.7	x	1.1	-0.58	3.15	-0.127
CC1CCCCN1CCNC(=O)c1ccc2c(=O)n(CCc3ccccc3)c(=O)[nH]c2c1 (centres undefined)	44.0	x	16.4	-0.846	-3.74*	-1.41
O=C(COC(=O)C1c2ccccc2Oc2ccccc21)Nc1ccc2c(c1)OCO2	-11.6	x	5.9	-1.31	-0.783	-1.22
CC(=O)Nc1c(O)nc(SCC(=O)Nc2ccc(C(C)=O)cc2)[nH]c1=O	58.1*	0.1	49.9*	0.596	-0.00209	-0.122
CCn1c(SCC(=O)c2ccccc2)nnc1-c1cnccn1	22.5	6.1	44.5	0.00555	-0.827	0.0233
